Source: PubChem BioAssay
Avidin fluor – compound fluoresces at 488/530 nm on avidin beads; 220,000 compounds, 0.38% hits; compound fluorescence 488/530 nm, flow cytometry; stronger effect = higher value; fluorescence (KMESF) at 10 µM; in the data active = fluorescence above about 47
Redox H2O2 prof – compounds producing H2O2 with reducing agent – biochemical, NIH compound library profiling, artefact control for MLSCN library redox annotation, primary screen; DTT-dependent redox cycling H2O2, phenol red/HRP absorbance; 100% = 100 µM peroxide control, 0% = buffer; activation, % at 10 µM; 200,000 compounds, 0.03% hits; AID 878;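 active = activation of at least 50% relative to the plate's high and low controls in the primary single-dose screen; inactive = activation below 50%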;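 also: compound incubated with DTT at 0.8 mM final as the reducing agent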
ABCB1 inh – inhibitors of human ABCB1 transporter, ABCG2 counter-screen; P08183; CCRF-Adr cells, JC-1 efflux, flow cytometry; inhibition, % at 6.6 µM; 190,000 compounds, 0.067% hits; in the data active = inhibition above about 40%;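 also: higher value means more JC-1 retained so stronger ABCB1 efflux block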
ABCG2 block – inhibitors of human ABCG2 transporter, ABCB1 counter-screen; IgMXP3 cells, JC-1 efflux, flow cytometry; inhibition, % at 6.6 µM; 190,000 compounds, 0.1% hits; AID 1325;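 active = inhibition above 80%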
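Measure – % inhibition of efflux relative to nicardipine and DMSO · Test system – ABCG2 IgMXP3 and barcoded ABCB1 CCRF-Adr cell mix · Control set – nicardipine as high control, DMSO as low control · Compound – one concentration, 6.6 µM final · Signal – flow cytometry of retained JC-1 fluorescence · Timing – 10 min exposure at 25 °C with rotation, no wash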
GSH fluor – GSH bead compound fluorescence profile; GSH beads flow cytometry, compound fluorescence 488/530 nm; stronger effect = higher value; fluorescence (KMESF) at 10 µM; 190,000 compounds, 0.25% hits; AID 1776; in the data active = fluorescence above about 89;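 also: glutathione beads carrying GST-tagged Bcl family fusion proteins plus one bare bead set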
Of the large screens only hits and unclear results are named; the others gave an inactive call. Most compounds without a hit are left out; they make up all but 0.72% or so of the library.

COc1ccccc1NC(=O)C1CCCCC1	Avidin fluor 90
COc1ccccc1OCc1nc(Cc2ccc(Cl)cc2)no1	none
C(=N\c1nc2ccccc2n1CCN1CCCCC1)/c1ccc2c(c1)OCO2	none
CC(=O)Cc1nsc(NC(=O)c2ccc(-c3cc(C(F)(F)F)ccc3Cl)o2)n1	none
CCN(CC)c1ccc2cc(-c3nc(-c4ccc(OC)cc4)cs3)c(=O)oc2c1	Avidin fluor 636, ABCB1 inh active, ABCG2 block active, GSH fluor 445
CSc1cccc(NC(=O)CSc2nnc(C)s2)c1	GSH fluor 109
CCN(CC)CCCN(Cc1cc2cc3c(cc2[nH]c1=O)OCCO3)C(=O)Nc1ccccc1	Avidin fluor 54
Cc1nc(NC(=O)COC(=O)C2=NNC(=O)CC2)c(Cl)cc1Cl	none
O=C1N=C(N2CCOCC2)S/C1=C/c1cc2c(cc1[N+](=O)[O-])OCO2	none (no result: Redox H2O2 prof, ABCB1 inh, ABCG2 block, GSH fluor)
O=C(O)c1ccccc1NS(=O)(=O)c1ccc2c3c(cccc13)C(=O)N2	Avidin fluor 75
CCCc1nnc(NS(=O)(=O)c2ccc(OC)cc2)s1	none
Cc1ccc(NC(=O)COC(=O)c2cccc3c(=O)c(C)c(-c4ccccc4)oc23)cc1	none (no result: Redox H2O2 prof)
CC(=O)Cc1nsc(NC(=O)c2ccc(-c3cccc(C(F)(F)F)c3)o2)n1	Avidin fluor 53
CCOC(=O)/C=C1\SCC(=O)N1Cc1ccc(Br)cc1	none
CCOC(=O)C(NC(=O)Nc1ccc(C(N)=O)cc1)(c1ccccc1)C(F)(F)F (stereo not given)	none
COCCNS(=O)(=O)c1ccc2c(c1)C(=O)c1cc(S(=O)(=O)NCCOC)ccc1-2	none
CC(=O)Nc1ccc(NC(=O)C(OC(=O)c2ccccc2)C(OC(=O)c2ccccc2)C(=O)O)cc1 (stereo not given)	none
CCOC(=O)c1sc(NC(=S)NC(=O)C2CCCC2)cc1C	Avidin fluor 49
COc1ccccc1N1CCN(C(=O)CN(c2ccc(C)c(C)c2)S(C)(=O)=O)CC1	GSH fluor 268
O=C(Nc1ccccc1[N+](=O)[O-])C1(c2ccccc2)CCOCC1	Avidin fluor 202
Cc1ccc(C)c(/C(O)=C2\C(=O)C(=O)N(Cc3cccnc3)C2c2cccnc2)c1 (stereo not given)	Avidin fluor 49
O=C(Cn1c(-c2cscn2)nc2ccccc21)Nc1ccccc1F	Avidin fluor 50
CC(C)=CCC(C)(C)C1OCCN1C(=O)Nc1ccccc1 (stereo not given)	GSH fluor 258
O=C(c1cccc(F)c1)N1CCC(N2CCCCCC2)CC1	none
Cc1cccc(Cn2c(=O)c3c(nc4n3CCN4Cc3ccco3)n(C)c2=O)c1	Avidin fluor 56
Cc1c2cc(O)c(=O)cc-2oc2cc(O)c(O)cc12	ABCB1 inh 47.0 (no result: GSH fluor)
O=C(NCC(=O)N(c1cccnc1)C(C(=O)NC1CCCC1)c1ccco1)c1cccs1 (stereo not given)	Avidin fluor 57
O=C(CN(C(=O)CCC(=O)Nc1nccs1)c1cccc(F)c1)NCC1CCCO1 (stereo not given)	Avidin fluor 59
O=S(=O)(c1cccc2cccnc12)N1CCN(Cc2ccccc2)CC1	none
CCCCOc1ccc(N=Cc2cccs2)cc1	none
COc1ccc2[nH]c(=O)c(CN(C(=O)c3cccnc3)c3ccccc3C)cc2c1	Avidin fluor 118 (no result: Redox H2O2 prof, ABCB1 inh, ABCG2 block, GSH fluor)
C=CCn1c(CNC(=O)c2ccccc2F)nnc1SCC(=O)NC(C)c1ccccc1 (stereo not given)	none
Cc1ccc(NC(=O)CCCCCC2NC(=O)NC2C)cc1 (stereo not given)	none
CCCOC(=O)c1cc(-c2ccc(/C=C3/C(=O)N(C)C(=O)C(C#N)=C3C)o2)ccc1Cl	none (no result: Avidin fluor, ABCB1 inh, ABCG2 block, GSH fluor)
O=C(CSc1nnc(COc2cccc3cccnc23)o1)N1CCN(C(=O)c2ccco2)CC1	GSH fluor 136
O=c1c2ccccc2nc(CSc2nnnn2-c2ccccc2)n1-c1ccccc1Cl	none
O=C(CCl)NC(=O)NC12CC3CC(CC(C3)C1)C2	Avidin fluor 145
CCN(C(=O)CSc1nnnn1-c1cc(C)ccc1OC)C1CCS(=O)(=O)C1 (stereo not given)	GSH fluor 267
CCCCSCc1ccc(C(=O)O)o1	GSH fluor 131
COc1cccc(-n2c(C)nc3cc(C(=O)O)ccc32)c1	Avidin fluor 54
CCCC(=O)NCn1nnc(-c2ccc(Cl)cc2)n1	Avidin fluor 50
O=C(Cn1nnc(-c2ccc(Cl)cc2)n1)NCc1ccco1	none
O=C(Cc1ccccc1)c1c[nH]c(C(=O)NCCCN2CCOCC2)c1	none
COC(=O)c1sc(NC(=O)C2CCCO2)c(C(=O)OC)c1C (stereo not given)	none
COc1cc(OC)c(-c2c3cc(O)c(=O)cc-3oc3cc(O)c(O)cc23)cc1OC	GSH fluor 283
O=C(CSCc1ccc(Cl)cc1)c1ccco1	GSH fluor 260 (no result: Redox H2O2 prof)
O=C(CN(C(=O)CCC(=O)Nc1nccs1)c1ccc2c(c1)OCO2)NCC1CCCO1 (stereo not given)	none
O=C(CN1CCC(NC(=O)c2ccco2)CC1)Nc1cccc2ccccc12	GSH fluor 120
Cc1cccc(C)c1NC(=O)C(c1ccc([N+](=O)[O-])cc1)N(C)C(=O)c1ccccn1 (stereo not given)	none
CN(CC(=O)N1CCN(c2ccccn2)CC1)S(=O)(=O)c1ccccc1	Avidin fluor 49
Cc1cc(C(=O)OCC(=O)c2ccc(Br)s2)c(C)o1	GSH fluor 269
COc1ccc(NC(=O)CC(C)=O)c(OC)c1	none (no result: Redox H2O2 prof, ABCB1 inh, ABCG2 block, GSH fluor)
NC(=O)NC1NC(=O)NC1=O (stereo not given)	none (no result: Redox H2O2 prof, ABCB1 inh, ABCG2 block, GSH fluor)
COc1ccc(N=Nc2nc3cc(Br)c(Br)cc3n2C)c(OC)c1	none (no result: GSH fluor)
CNC(=O)/C(C#N)=C/c1cc(C)n(-c2ccc(N3CCOCC3)cc2)c1C	Avidin fluor 114 (no result: Redox H2O2 prof, ABCB1 inh, ABCG2 block, GSH fluor)
Cn1c(=O)n(Cc2ccc(Cl)cc2)c(=O)c2c1nc1n2CCN1Cc1ccco1	none
CCOC(=O)c1[nH]c(C)c(C(=O)Nc2ccc(C)c(F)c2)c1C	none
COc1ccccc1CNC(=O)Cn1cnc2ccccc2c1=O	GSH fluor 234
Oc1ccc(N=Cc2ccc(-c3cccs3)s2)cc1	Avidin fluor 47
COc1ccc(NC(=O)CCNS(=O)(=O)c2ccc3c(c2)c(=O)n(C)c(=O)n3C)cc1	Avidin fluor 69
CC1Cc2ccccc2N1C(=O)c1nn(C)cc1Br (stereo not given)	none
O=C(CNC(=S)N(CCCN1CCOCC1)Cc1cccs1)N1CCCC1	none
CCOC(=O)/C(N=Nc1ccc2c(c1)OCO2)=C(\C)O	none
COc1ccc(CCNC(=O)C2CCCN(c3ncccn3)C2)cc1 (stereo not given)	none
Cc1ccc(C(=O)NC(=O)CSc2ncccc2C(=O)O)cc1	none
O=C(NCCCN1CCN(Cc2ccccc2)CC1)C1CCN(S(=O)(=O)N2CCC3(CC2)OCCO3)CC1	none
CCOC(=O)CSc1nc2ccccc2c(=O)n1C1CCCC1	Avidin fluor 91
FC(F)(F)c1cc(-c2cccs2)nc2nc(N3CCOCC3)sc12	none
N#Cc1c(-c2ccc(Cl)cc2)ccn2nc(C3CCCCC3)nc12	GSH fluor 262
Cc1ccc(NNc2c(C)nc3ccccc3nc2=O)cc1	none
O=C(c1cc2c(s1)-c1ccccc1S(=O)(=O)C2)N1CCN(Cc2ccccc2)CC1	Avidin fluor 151
COc1ccc(NC(=S)N(CCN(C)C)C(C)c2ccco2)cc1Cl (stereo not given)	GSH fluor 152
